Experimental data as given in PMC5538687 (International Journal of Nanomedicine, 2017).
Read-outs that look alike come from different tables or passages of the source.

What was measured:
[1] = target: T1, mouse FAPα protein (Mus musculus, UniProt P97321); assay: In vitro protease assay with recombinant FAPα; type: biochemical; conditions: 37°C
T1 sequence (P97321 1-761): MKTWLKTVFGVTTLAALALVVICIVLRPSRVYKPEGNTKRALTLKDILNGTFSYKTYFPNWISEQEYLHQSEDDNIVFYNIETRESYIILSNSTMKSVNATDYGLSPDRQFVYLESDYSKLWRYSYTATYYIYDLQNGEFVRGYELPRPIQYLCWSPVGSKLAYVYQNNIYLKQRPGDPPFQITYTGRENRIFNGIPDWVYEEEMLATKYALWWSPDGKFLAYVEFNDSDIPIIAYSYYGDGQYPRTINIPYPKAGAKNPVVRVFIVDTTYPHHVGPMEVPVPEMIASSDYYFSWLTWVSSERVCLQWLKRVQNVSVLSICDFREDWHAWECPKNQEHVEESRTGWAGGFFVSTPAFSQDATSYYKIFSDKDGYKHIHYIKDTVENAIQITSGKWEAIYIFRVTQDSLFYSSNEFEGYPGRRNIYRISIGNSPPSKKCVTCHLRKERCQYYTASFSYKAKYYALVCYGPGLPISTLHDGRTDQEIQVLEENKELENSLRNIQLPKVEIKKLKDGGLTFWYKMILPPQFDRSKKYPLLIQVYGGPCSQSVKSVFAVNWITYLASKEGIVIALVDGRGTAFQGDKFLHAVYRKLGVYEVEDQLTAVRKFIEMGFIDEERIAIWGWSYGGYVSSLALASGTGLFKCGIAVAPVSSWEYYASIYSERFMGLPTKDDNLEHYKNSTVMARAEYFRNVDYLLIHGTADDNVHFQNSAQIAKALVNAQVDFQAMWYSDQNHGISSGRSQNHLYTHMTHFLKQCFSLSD

[2] = system: Eca109 xenograft tumor (FAPα in tumor stroma); type: in vivo, BALB/c-nude mice; conditions: for AUC of ROC curve, ESCC vs healthy mice: 1 hour urine, n=10 per group
How it was run: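 BALB/c-nude mice aged 4–6 weeks were given 5×10⁶ Eca109 cells s.c. and grown 4 weeks to tumours of 100–300 mm³. Tumour-bearing and age-matched healthy mice (n=10 each) were co-injected via the tail vein with probe nanoparticles (100 μL PBS; 100 or 10 nM by peptide) plus control peptide at the same level. Urine was collected at set times, with 1 h urine used for diagnosis. It was stored at −80°C, diluted 1:10–10² in PBS/1% BSA, and run by ELISA in at least duplicate. ROC analysis was applied.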

[3] = system: Eca109 xenograft tumor; assay: In vivo imaging and biodistribution; set-up: species or system BALB/c-nude mice; conditions: 100 μL, 100 nM by peptide, i.v.; 1 hour postinjection

Level of cleaved reporter peptides over time ([1]; marker-MNPs treated with 10 nM FAPα): increased over time
Substance: Bio-eGvndneeGffsar-K [5-FAM]-GPGPNQC [marker-MNPs]
Level of cleaved reporter peptides with increasing FAPα concentration ([1]; marker-MNPs 10 nM by peptide, recombinant FAPα 0.1–100 pM, 1 hour, ELISA, n=3 per dose): elevated levels of cleaved reporter peptides were detected by ELISA with increasing concentration of FAPα | Sensitivity ([2]; 10 nM group): 90% | Specificity ([2]; 10 nM group): 97% | AUC of ROC curve, ESCC vs healthy mice ([2]; 10 nM group): 0.97 | Sensitivity ([2]; 100 nM group): 100% | Specificity ([2]; 100 nM group): 100% | AUC of ROC curve, ESCC vs healthy mice ([2]; 100 nM group): 1.0 | Time of peak concentration of cleaved reporter peptide in urine ([2]; 100 nM marker-MNPs i.v., ESCC tumor mice, n=3, ELISA): 60 min | Time at which urinary cleaved reporter dropped to the bottom line ([2]; 100 nM marker-MNPs i.v., ESCC tumor mice, postinjection): 150 min | Urine reporter in healthy mice ([2]; 100 nM marker-MNPs i.v., healthy mice, 0–180 min): not detectable | Ratio of reporter to reporter control, ESCC vs healthy mice ([2]; 1 hour postinjection urine, P<0.0001): significantly higher than in healthy control mice | In vivo fluorescence imaging of tumor-bearing mice vs control [3]: strong fluorescent activation in the tumor region and bladder
